UPR CHOP act: apoptotic UPR (CHOP) activation. CHO-CHOP luciferase reporter, luminescence; percent of tunicamycin response over DMSO baseline. activation, % at 10 µM. actives 0.34% (n = 330,000). AID 449763;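 active = at 10 µM dose, activation of 40% or more, normalized to positive control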;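 also: 100% = tunicamycin at 10 µg/mL and 0% = DMSO alone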
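measured by = luciferase luminescence | assay system = CHO-CHOP cells, stable luciferase reporter of PERK-eIF2a-CHOP signalling | amount = 500 reporter cells seeded per well | timing = 6 h compound exposure at 37 °C after overnight seeding | controls = positive tunicamycin 10 µg/mL, negative DMSO alone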
CTSL1 counter: cathepsin L1 inhibition, PFM18AAP counter-screen; recombinant F. hepatica cathepsin L1, Z-Leu-Arg-MCA fluorescence; inhibition, % at 5.96 µM; actives 0.49% (n = 300,000);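 active = inhibition above the mean of all tested compounds plus 3 SD, set per screening campaign, cut at about 17% in these data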;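 also: 0% = plate median of test compound wells and 100% = 1 µM Z-Phe-Ala-diazomethylketone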
XBP1 UPR activ: activators of adaptive arm of unfolded protein response (XBP1) | activation, % at 20 µM | AID 463104 | CHO-XBP1 luciferase reporter, IRE1-XBP1 UPR activation, luminescence; percent of tunicamycin response, DMSO as zero | actives 0.33% (n = 330,000);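 active = versus positive control, 20 µM dose yields 30% or more activation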;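 also: 100% = tunicamycin at 10 µg/mL and 0% = DMSO only wells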
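Material: CHO cell line with stable XBP1 luciferase reporter; schedule: 16-18 h cell attachment at 37 °C, then 6 h compound exposure; signal: glow luminescence from Steady-Glo reagent; medium: serum-containing F12 medium, 10% FBS; benchmarks: tunicamycin 10 µg/mL and vehicle-only wells; read-out: percent activation relative to tunicamycin reference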
CHOP inh: inhibitors of CHOP induction in ER stress response | inhibition, % at 10 µM | AID 2732 | CHO-K1 CHOP-promoter luciferase, tunicamycin-induced, 15-18 h | actives 3.8% (n = 220,000);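 active = compounds that reduced the stress-induced luciferase reporter signal by more than about 70% of percent inhibition, limit read from the data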;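 also: 0% = tunicamycin plus vehicle and 100% = wells without tunicamycin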
UCH37 DUB inh: blocks the human deubiquitinase UCH37. purified proteasome/UCH37, Ub-AMC cleavage fluorescence. AID 588478. inhibition, % (test concentration not listed). Q9Y5K5. actives 0.33% (n = 330,000);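 active = mean inhibition over replicate wells above about 20%, limit read from the data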;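 also: 0% = compound-free wells with enzyme and 100% = wells lacking proteasome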
Target sequence (Q9Y5K5 whole entry, looked up): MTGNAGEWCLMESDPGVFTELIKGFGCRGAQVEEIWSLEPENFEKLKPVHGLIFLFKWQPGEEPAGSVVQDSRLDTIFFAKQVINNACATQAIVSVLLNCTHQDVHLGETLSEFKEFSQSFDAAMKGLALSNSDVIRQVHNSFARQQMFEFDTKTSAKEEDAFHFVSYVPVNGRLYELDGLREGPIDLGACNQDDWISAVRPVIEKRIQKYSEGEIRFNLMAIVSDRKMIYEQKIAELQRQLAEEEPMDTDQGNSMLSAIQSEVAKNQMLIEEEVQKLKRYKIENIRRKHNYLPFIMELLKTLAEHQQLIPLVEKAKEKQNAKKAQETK
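Assay system: Proteasome-bound UCH37. Buffer or medium: pH 7.4 Tris-HCl (50 mM) with ovalbumin, ATP-MgCl2, DTT. Incubation: 30 min preincubation with enzyme, 25 min cleavage at room temperature. Measured by: fluorescence, ex 355 nm, em 460 nm. Read-out basis: percent inhibition. Control set: wells without proteasome as full block, compound-free enzyme plus substrate as uninhibited.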
* = called active by the depositor. Only a selection was taken, and hits are over-represented in it overall.

`Nc1nonc1-n1nnc(C(=O)NN=Cc2ccccc2F)c1CN1CCOCC1` gave UCH37 DUB inh 0.
Screening Cc1ccc(C)c(N2CCN(C(=O)Cc3cn(C)c4ccccc34)CC2)c1 returned UPR CHOP act 1, CTSL1 counter 1, XBP1 UPR activ -2, CHOP inh 74* and UCH37 DUB inh -1.
O=C(Oc1ccc2ccccc2c1)c1cncc(Br)c1 was read as UPR CHOP act 1, CTSL1 counter -1, XBP1 UPR activ -1, CHOP inh 94* and UCH37 DUB inh 1.
For CCOC(=O)c1c2ccc(OCC(=O)NN)cc2n2ccccc12 the results were UPR CHOP act -1, CTSL1 counter 3, XBP1 UPR activ -3, CHOP inh 33 and UCH37 DUB inh -123.
For S=C(NCCCN1CCOCC1)N1CCN(c2nc(-c3ccc(Cl)cc3)cs2)CC1 the results were UPR CHOP act 7, CTSL1 counter -2, XBP1 UPR activ 28, CHOP inh 88* and UCH37 DUB inh 4.
`Cc1ccc(N2C(=O)C(Cl)=C(N3CCOCC3)C2=O)cc1Cl` gave UPR CHOP act 0, CTSL1 counter 38*, XBP1 UPR activ 3, CHOP inh 22 and UCH37 DUB inh 4.
For O=C(CN1CCN(Cc2ccccc2Cl)CC1)NN=Cc1ccco1 the results were UCH37 DUB inh 3.
`COC(=O)C(Cc1cnc(Cl)s1)(C(=O)OC)c1ccc([N+](=O)[O-])cc1[N+](=O)[O-]` gave UPR CHOP act 0, CTSL1 counter 2, XBP1 UPR activ -1, CHOP inh -14 and UCH37 DUB inh 3.
Cc1ccc(Cn2nc3c(cc2=O)CCc2ccccc2-3)cc1 was read as UPR CHOP act 0, CTSL1 counter 7, XBP1 UPR activ 4, CHOP inh 32 and UCH37 DUB inh -4.
Cc1ccc(NC(=S)NN=C2CCCc3c(C)cc(C)cc32)cc1 was read as UCH37 DUB inh 2.
For COC1=C(N)C(=O)c2nc(-c3nc(C(=O)O)c(C)c(-c4ccc(OC)c(OC)c4O)c3N)ccc2C1=O the results were UPR CHOP act 10, XBP1 UPR activ -9, CHOP inh 81* and UCH37 DUB inh 82*.
For O=C(Cc1ccc(F)cc1)N1CCC(CC2CC(c3ccc(Cl)cc3)=NO2)(C(=O)NCC2CCCCC2)CC1 (stereo unspecified) the results were UPR CHOP act -1, CTSL1 counter 5, XBP1 UPR activ -1 and UCH37 DUB inh 39*.
`COc1ccc2ccc3c(c2c1)N=CC1(O3)N(C)c2ccccc2C1(C)C` (stereo unspecified) gave UPR CHOP act 1, CTSL1 counter -4, XBP1 UPR activ -2, CHOP inh 45 and UCH37 DUB inh -5.
For COc1ccccc1NC(=O)c1cc2n(n1)C(C(F)(F)F)CC(c1ccc3c(c1)OCO3)N2 (stereo unspecified) the results were UPR CHOP act -4, CTSL1 counter 0, XBP1 UPR activ -6, CHOP inh 88* and UCH37 DUB inh -2.
`Cc1ccc(C)c(N(CC(=O)N/N=C/c2ccc(-c3ccc([N+](=O)[O-])cc3)o2)S(=O)(=O)c2ccccc2)c1` gave UPR CHOP act -2, CTSL1 counter 0, XBP1 UPR activ -1 and CHOP inh 82*.
For Cc1cccc(NC(=O)Nc2nnc(N3CCCCC3C)s2)c1C (stereo unspecified) the results were UPR CHOP act 5, CTSL1 counter -2, XBP1 UPR activ 5, CHOP inh 80* and UCH37 DUB inh 5.
For O=C(/C=C/c1ccccc1)NC(NC(=S)Nc1cccc(O)c1)C(Cl)(Cl)Cl (stereo unspecified) the results were UPR CHOP act 1, CTSL1 counter -3, XBP1 UPR activ -1, CHOP inh 57 and UCH37 DUB inh 5.
Cn1ncc2c(ON=C(N)c3ccc(C(C)(C)C)cc3)ncnc21 was read as UCH37 DUB inh 2.
CSc1cccc(CN2CCCC(CO)(Cc3cccc(Cl)c3)C2)c1 (stereo unspecified) was read as UPR CHOP act 0, CTSL1 counter 2, XBP1 UPR activ 2, CHOP inh 95* and UCH37 DUB inh 4.
`COc1ccc(-c2cc3c(=O)n(CC(=O)NCCCN4CCC(Cc5ccccc5)CC4)ncn3n2)cc1` gave UPR CHOP act 2, CTSL1 counter 20* and XBP1 UPR activ -12.
`Cc1ccc(-n2cc(C(=O)c3ccc(N4CCN(C)CC4)cc3)nn2)cc1Cl` gave UPR CHOP act 9, CTSL1 counter 8, XBP1 UPR activ 7, CHOP inh 70* and UCH37 DUB inh -60.
Screening Cc1nc(NC(=O)/C=C/c2ccccc2)sc1C(=O)Nc1ccccc1 returned UPR CHOP act 2, CTSL1 counter 3, XBP1 UPR activ -1, CHOP inh 92* and UCH37 DUB inh -59.
For COc1ccc(COC(=O)NN=C(C)CC(=O)Nc2c(C)cc(C)cc2C)cc1 the results were UCH37 DUB inh 4.
For O=C(CCCCCn1c(=S)[nH]c2cc3c(cc2c1=O)OCO3)N1CCN(C2CCCCC2)CC1 the results were UPR CHOP act -1, CTSL1 counter 0, XBP1 UPR activ 3, CHOP inh 83* and UCH37 DUB inh 6.
Screening C=CCn1c(C)c(/C=C/c2cc[n+](C)cc2)c2ccccc21 returned UPR CHOP act 2, CTSL1 counter 13 and XBP1 UPR activ -3.
Screening O=C(COC(=O)c1ccc([N+](=O)[O-])o1)NCCCc1ccccc1 returned UPR CHOP act 2, XBP1 UPR activ 3 and UCH37 DUB inh 20*.
Screening CNC(=S)NN=Cc1cn(CCOc2ccc(OC)cc2)c2ccccc12 returned UCH37 DUB inh 2.
For Cc1cc2cc(C)c(NCCNC(=O)c3ccccc3)nc2cc1C the results were UPR CHOP act 1, CTSL1 counter 3, XBP1 UPR activ 6, CHOP inh 90* and UCH37 DUB inh -22.
CS(=O)(=O)c1ccc2nc(NC(=O)Nc3cccc(Cl)c3)sc2c1 was read as UPR CHOP act 6, CTSL1 counter 0, XBP1 UPR activ 21, CHOP inh 92* and UCH37 DUB inh 2.
`CCCCCCn1c(CN2CCCCC2CC)nc2c1c(=O)n(C)c(=O)n2C` (stereo unspecified) gave UPR CHOP act 4, CTSL1 counter 3, XBP1 UPR activ -5, CHOP inh 92* and UCH37 DUB inh 1.
For Cc1cc(O)ccc1N/C=C(\C#N)c1nc2ccccc2o1 the results were UPR CHOP act 4, CTSL1 counter 2, XBP1 UPR activ 13 and CHOP inh 73*.
For O=C1c2ccc3c4c(ccc(c24)C(=O)N1c1cccc(O)c1)CC3 the results were UPR CHOP act 0, CTSL1 counter 3, XBP1 UPR activ -4, CHOP inh 93* and UCH37 DUB inh -40.
`Cc1ccc(N=Cc2cc3c(cc2[N+](=O)[O-])OCO3)cc1[N+](=O)[O-]` gave UPR CHOP act 4, CTSL1 counter 2, XBP1 UPR activ 2 and UCH37 DUB inh 3.
CCN1C(=O)CS/C1=N\S(=O)(=O)c1ccc(Cl)cc1 was read as UPR CHOP act 0, CTSL1 counter 4, XBP1 UPR activ -1 and CHOP inh 17.
Screening COc1ccc(-n2ncc3c(N4CCCCC4)ncnc32)cc1 returned UPR CHOP act -11, CTSL1 counter 2, XBP1 UPR activ -9, CHOP inh 89* and UCH37 DUB inh 2.
Screening Cc1oc2ccc(O)cc2c1C(=O)c1ccc(Br)cc1 returned UPR CHOP act 0, CTSL1 counter 7, XBP1 UPR activ 2 and UCH37 DUB inh 7.

High-throughput results deposited in PubChem BioAssay by several laboratories.
